Sampled rows, rich in hits. Any-hit rate of the full collection: about 2.3%.
PAD4 inh = human PAD4 inhibitors, primary screen, biochemical, fluorescence polarization, 1536-well format; Protein-arginine deiminase type-4 (Homo sapiens), Q9UM07; hit rate 0.41% among 330,000; recombinant PAD4, RCA probe fluorescence polarization; inhibition, % at 6.36 µM;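 active means percent inhibition above a cutoff equal to the mean of all tested compounds plus 3 SD, cut at about 15% in these data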;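 further: 0% = PAD4 with RCA probe and DMSO and 100% = probe without PAD4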
GSTO1 inh = inhibitors of recombinant GSTO1, primary screen, counter-screen for RBBP9 inhibitor project, biochemical, fluorescence polarization; Glutathione S-transferase omega-1 (Homo sapiens), P78417; activity-based probe fluorescence polarization; inhibition, % at 5.96 µM; hit rate 1.1% among 300,000;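 active means inhibition above the campaign mean inhibition plus 3 SD, cut at about 35% in these data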;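 further: 0% = GSTO1-1 with DMSO and 100% = wells lacking GSTO1-1 enzyme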
RBBP9 inhibitor = human RBBP9 inhibitors, primary screen, biochemical, fluorescence polarization, FP-Rh probe, HTS; Serine hydrolase RBBP9 (Homo sapiens), O75884; recombinant RBBP9; inhibition, % at 7.94 µM; hit rate 0.2% among 220,000;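 active means inhibition above the campaign mean of all tested compounds plus 3 SD, cut at about 14% in these data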;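 further: plate controls were DMSO wells with RBBP9 for no effect and wells lacking RBBP9 protein for full effect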
Target sequence (O75884 whole entry, looked up): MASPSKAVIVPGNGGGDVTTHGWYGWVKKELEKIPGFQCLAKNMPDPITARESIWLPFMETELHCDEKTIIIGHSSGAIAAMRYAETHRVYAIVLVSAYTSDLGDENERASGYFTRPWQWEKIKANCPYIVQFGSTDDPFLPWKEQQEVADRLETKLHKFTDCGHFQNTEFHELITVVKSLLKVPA
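Material: RBBP9 protein. Amount: RBBP9 at 2.5 µM in dispensed solution, before mixing. Schedule: 30 min then 45 min, 25 °C. Medium: Tris buffer pH 8.0, NaCl, Pluronic. Measured by: fluorescence polarization. Measure: percent inhibition from mP, scaled between DMSO and no-protein wells. Replication: one well per compound.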
PME-1 primary = PME-1 inhibitors via competitive probe labeling, primary screen, biochemical, fluorescence polarization, FP-Rh probe, HTS | recombinant PME-1 | inhibition, % at 5.9 µM | hit rate 0.53% among 320,000;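 active means inhibition above the campaign mean of all compounds plus 3 SD, cut at about 26% in these data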;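 further: competitive labeling of PME-1 active site by serine hydrolase directed probe; 0% = PME-1 with DMSO and 100% = wells lacking PME-1 enzyme; inhibitors block probe labeling so polarization falls and inhibition rises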
Fam108B inh = mouse Fam108B serine hydrolase inhibitors, primary screen, counter-screen for RBBP9 inhibitor project, biochemical, fluorescence polarization | recombinant Fam108B, FP-Rh probe fluorescence polarization | inhibition, % at 9.51 µM | hit rate 0.33% among 300,000 | AID 1947, 2009;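 active means inhibition above the screen mean inhibition plus 3 SD, computed separately per campaign, cut at about 18% in these data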;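 further: inhibitors lower polarization as less probe binds the enzyme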
PRMT1 FP inh = PRMT1 methyltransferase inhibitors, primary screen, biochemical, fluorescence polarization | AID 652257, 2013 | inhibition, % at 2.79 µM | recombinant PRMT1, activity-based probe fluorescence polarization | hit rate 1.3% among 370,000;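 active means inhibition above about 21% made by adding two undisclosed values, limit read from the data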
Target sequence (Q99873 whole entry, looked up): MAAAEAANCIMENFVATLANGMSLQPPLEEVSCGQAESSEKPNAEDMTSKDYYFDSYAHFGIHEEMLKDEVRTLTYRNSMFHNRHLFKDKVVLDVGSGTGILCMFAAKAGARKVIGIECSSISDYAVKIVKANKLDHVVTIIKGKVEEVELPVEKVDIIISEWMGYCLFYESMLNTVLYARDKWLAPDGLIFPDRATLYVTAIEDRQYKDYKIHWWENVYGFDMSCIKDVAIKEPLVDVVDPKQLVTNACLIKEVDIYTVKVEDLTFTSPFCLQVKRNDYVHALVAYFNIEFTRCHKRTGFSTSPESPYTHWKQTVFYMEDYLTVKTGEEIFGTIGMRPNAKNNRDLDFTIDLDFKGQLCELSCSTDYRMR
Numbers without * were called inactive; . = no result given.

SMILES	PAD4 inh	GSTO1 inh	RBBP9 inhibitor	PME-1 primary	Fam108B inh	PRMT1 FP inh
O=c1c2cc(C(F)(F)F)ccc2sn1-c1ccccc1	.	.	.	.	.	71*
N#CC1=C(N)Oc2n[nH]c(-c3cccs3)c2C1c1ccoc1 (centres undefined)	-2	6	-9	5	1	4
Cn1c(=O)oc2cc(S(=O)(=O)NCCc3ccccc3)ccc21	4	35*	-4	1	3	3
Clc1ccc(OCc2nc(-c3ccncc3)no2)c(Cl)c1	1	-5	-5	0	0	1
CCCCCCC(=O)N(O)C1CC(=O)N(Cc2ccccc2)C1=O (centres undefined)	-5	7	-5	3	-1	-3
O=C1CSC(=S)N1/N=C/C=C/c1ccccc1	-5	-1	-15	0	0	21*
O=C1C=C(Nc2ccccc2)C(=O)c2ccccc21	-12	32	3	7	3	1
CCCn1c(N)c(C(=O)CN(C)CC(=O)Nc2ccccc2CC)c(=O)[nH]c1=O	3	.	.	33*	.	0
COc1ccc(CCNC(=O)CC2SC(=NCc3ccccc3)NC2=O)cc1 (centres undefined)	-6	2	1	-1	4	2
O=C(NC1(C(F)(F)F)NC(=O)N(c2ccccc2)C1=O)c1cccs1 (centres undefined)	-5	7	-4	1	-1	1
Cn1nc(N)nc1N1CCN(c2ccc(F)cc2)CC1	-4	2	6	0	1	-1
Cc1cc(C(=O)N2CCCC(CNS(=O)(=O)c3cccs3)C2)nn1C (centres undefined)	2	-1	-8	1	4	1
COc1ccc(C2/C=C\CN(C(=O)Nc3ccc(C(F)(F)F)cc3)CC(=O)N2Cc2ccc(F)cc2)cc1 (centres undefined)	1	-2	.	-52	-34	.
COc1ccccc1-c1ccc(/C=C2/C=C(C)OC2=O)o1	-1	10	-6	0	-1	19
COc1ccc2c(c1)N(C[C@H](C)CN(C)C)c1ccccc1S2	.	.	.	.	.	2
O=C(CSc1nc2ccccc2c(=O)[nH]1)Nc1ccc(C(=O)O)cc1	-1	-13	4	-13	0	-3
Cc1ccc(C(=O)NNC(=O)c2cccc(S(=O)(=O)N3CCOCC3)c2)cc1	-5	.	.	.	.	0
CC1(OC(=O)c2ccc(Cl)nc2)C(=O)C=C2C=C3CCCN3C=C2C1=O (centres undefined)	-5	35*	.	1	4	12
COc1cccc2oc3cc(C#Cc4ccccn4)ccc3c(=O)c12	-3	-17	.	-7	-2	2
Cc1ccc2c(c1)-c1c(cnn1CC(=O)NC(C)CCc1ccco1)CO2 (centres undefined)	1	0	-7	-2	5	23*
COC(=O)CSc1nc2nc(-c3cccs3)cc(C(F)(F)F)c2c(=O)[nH]1	1	-8	.	8	2	2
COc1ccc2c(ccc[n+]2[O-])c1	.	.	.	.	.	2
CN(C)c1ccc(C(=S)N2CCN(c3ccc([N+](=O)[O-])cc3)CC2)cc1	-2	1	-10	3	8	23*
COC(=O)c1[nH]c2cccc(OC)c2c1NC(=O)CCN1CCC(C)CC1	3	1	-11	-3	2	0
CC1CCCCN1S(=O)(=O)c1cnc(Cl)c(Br)c1 (centres undefined)	-4	71*	-18	-3	-3	-3
SMILES	PAD4 inh	GSTO1 inh	RBBP9 inhibitor	PME-1 primary	Fam108B inh	PRMT1 FP inh
CCn1c2ccccc2c2cc(NC(=O)c3ccc(C)c([N+](=O)[O-])c3)ccc21	-2	-40	-6	37*	-3	-1
CCOC(=O)C(C)On1c(-c2ccccc2)nc2ccc([N+](=O)[O-])cc21 (centres undefined)	-1	-8	2	27*	3	0
O=C(O)c1[nH]c2ccccc2c1C(c1cc(Cl)cc([N+](=O)[O-])c1O)c1c(C(=O)O)[nH]c2ccccc12	2	74*	.	0	13	6
COc1ccc2c(c1)-c1nc(/N=C/c3c(O)ccc4ccccc34)sc1CC2	.	.	2	.	.	21*
O=c1cc(-c2cccc3ccccc23)[nH][nH]1	-6	27	-4	-4	0	-1
Cc1ccc2c(COC(=O)c3c(C)noc3C)cc(=O)oc2c1	-3	-2	-2	-6	-4	-1
Cn1c(=O)c2c(nc(CN3CCN(C(c4ccccc4)c4ccccc4)CC3)n2CCCO)n(C)c1=O	-2	3	.	30*	-3	4
COc1ccc2c(c1)O[C@H]1c3ccc(O)cc3OC[C@@H]21	1	-9	.	-1	-3	0
Cn1cnc([N+](=O)[O-])c1S(=O)(=O)Oc1cccc2ccccc12	.	.	.	.	.	23*
O=[N+]([O-])c1ccc(S(=O)Cc2ccccc2)c([N+](=O)[O-])c1 (centres undefined)	.	.	.	.	.	38*
COC(=O)N1C(=O)[C@](c2ccccc2)(C2CCCCC2)N1C(=O)OC	-5	1	.	71*	-2	2
Cc1nc2ccccc2c(=O)n1-c1cccc(NC(=O)c2cccs2)c1	-2	3	.	0	4	-1
O=C(COC(=O)c1cncc(Br)c1)NCc1ccco1	0	1	-4	-2	2	18
Oc1cc2c(cc1O)[C@@H](c1ccccc1)CNCC2	.	.	12	.	.	23*
COC(=O)c1ccc(N2NC(=O)/C(=C/c3cc(OC)c(O)c(OC)c3)C2=O)cc1	0	37*	.	-6	1	10
Fc1cc(F)c2nc(Nc3nc4cc5c(cc4s3)OCO5)sc2c1	-3	25	-9	49*	13	0
COc1ccc(/C=N/NC(=O)c2cc3cc(OC)c(OC)cc3[nH]2)cc1	-1	-8	.	27*	5	-1
COc1cc(C(=O)Nc2c(C(=O)O)[nH]c3ccc(Br)cc23)cc(OC)c1OC	-1	2	.	31*	9	1
CC(=O)Nc1ccc(NC(=O)COC(=O)c2ccc(Cl)nc2)cc1	.	.	.	.	.	2
CCCc1cc(=O)oc2cc(OCC(=O)Nc3ccccn3)ccc12	-6	0	.	3	-1	-4
O=c1cc(C(F)(F)F)nc(-n2[nH]c3c(c2=O)CCCC3)[nH]1	-6	40*	-7	-3	0	9
CNc1cccccc1=S	11	37*	-10	-2	1	26*
O=S(=O)(c1ccc(Cl)cc1)N1CCSC1c1ccco1 (centres undefined)	-1	4	-6	2	0	2

Compound activity deposited in PubChem BioAssay by The Scripps Research Institute Molecular Screening Center.
